Reference: PubChem BioAssay
The source made the active and inactive calls.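 Rule for the calls, unless noted: active = fluorescence slope higher than the sample average by over 3 SD (cut at about -0.22 in these data, passing the limit was not always enough); inactive = the rest.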

Columns and labels:
[1] = inhibitors of TNFa-induced NFkB p65 translocation, primary screen, imaging, HUVEC, MLSMR starter and 10KST1 sets (AID 438;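 active = inhibition above 20% together with a positive visual image hit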;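 note: compound added about 3h40 before a 20 min TNFalpha stimulation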;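 for inhibition: signal is the nuclear over cytoplasmic p65 intensity ratio per well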); settings: HUVEC TNFa-induced p65 nuclear translocation; cell count: measured here: nuclei count (cytotoxicity indicator), at 2.08 µM; inhibition: at 2 µM, stronger effect = higher value, 0% TNFa-plus-vehicle, 100% no-TNFa wells
[2] = inhibitors of E-selectin induction by TNFa, primary screen, imaging, HUVEC, immunofluorescence, MLSMR starter and 10KST1 sets (AID 487;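 active = visually confirmed hit in the image check and inhibition above 20%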;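 for inhibition: signal is fraction of cell area covered by stained E-selectin grains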;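 for nuclei count: 100% = median nuclei count of all wells on the same plate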); settings: HUVEC TNFalpha-induced E-selectin immunofluorescence imaging, at 2 µM; inhibition: stronger effect = higher value; nuclei count: measured here: cell number, toxicity
[3] = DUSP6 inhibitors restoring Erk phosphorylation by chemical complementation, primary imaging in DUSP6-transfected HeLa (AID 609;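 active = compounds giving at least 50% inhibition in the cell-based MKP-3 phosphatase rescue imaging test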;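 for inhibition: phospho-Erk level distribution per well compared with pooled transfected vehicle control wells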); settings: HeLa MKP-3 transfected, phospho-Erk imaging KS statistic, at 10 µM, cells stimulated with TPA for 15 min
[4] = biological target: Dual specificity protein phosphatase 6 (Homo sapiens) (UniProt Q16828); assay: as above; settings: HeLa MKP-3 transfected, phospho-Erk imaging KS statistic; at 10 µM; stronger effect = higher value; cells stimulated with TPA for 15 min
[5] = biological target: Voltage-gated potassium channel subunit beta-2 (Rattus norvegicus) (UniProt P62483); assay: KvBeta enzyme negative modulators, primary screen, biochemical, NADPH fluorescence (AID 622); settings: recombinant KvBeta, 4-cyanobenzaldehyde reduction, at 10 µM, stronger effect = higher value;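 note: slope of raw intensity against log time taken from 70 to 1610 s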
[6] = biological target: Voltage-gated potassium channel subunit beta-2 (Rattus norvegicus) (UniProt P62483); assay: KvBeta positive modulators, primary screen, biochemical, NADPH fluorescence (AID 623;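 active = NADPH fluorescence slope more negative than the mean of all samples by about 3 SD, 99.7% confidence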;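 note: fluorescence intensity change per second fitted from 20 to 320 s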); settings: Recombinant KvBeta, NADPH fluorescence decrease slope, 10 min; at 10 µM; stronger effect = lower value
[7] = biological target: Muscarinic acetylcholine receptor M4 (Homo sapiens) (UniProt P08173); assay: compounds altering M4/GIRK thallium flux, either direction, primary screen, M4 allosteric agonist project, cell-based, HEK293 M4/GIRK, BTC-AM (AID 625;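 active = fluorescence slope after compound addition differing from the mean of all tested samples at 99.7% confidence, mostly higher but some lower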;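 note: thallium influx through GIRK channels coupled to M4 in HEK293 cells with BTC-AM dye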); settings: at 10 µM, actives lie on both sides
Method in brief: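 Material – HEK293 cells with M4 receptor and GIRK channels · Buffer or medium – pH 7.3 thallium assay buffer · Doses – one dose, 10 µM final · Timing – cells overnight at 37 °C, BTC-AM loading 1 h, reads 2 min total · Measured by – kinetic fluorescence with BTC-AM dye · Controls – carbachol and DMSO controls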

[8] = inhibitors of larval lipid processing in zebrafish, primary screen, whole organism, PED6 fluorescence, gall bladder and intestine (AID 686;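 active = a full or partial loss of lipid-probe fluorescence in the fish gall bladder, intestine or both, judged by eye; inactive = no fluorescence loss, or compound toxic to the fish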;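 note: larvae 5 to 7 days old with five fish per well; signal comes from phospholipase A2 cleavage of quenched PED6 carried via bile; overnight exposure to compound and PED6 before scoring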); settings: Zebrafish larvae PED6 lipid processing, fluorescence scoring; screened at 20 µM (by protocol)
Method in brief: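 system = live zebrafish larvae aged 5-7 days, whole organism | probe or stimulus = ingested quenched lipid PED6 at 100 nM | doses = 20 µM single dose | timing = overnight exposure | detection = fluorescence microscopy with visual scoring of gall bladder and intestine | read-out = visual per-well fluorescence inhibition score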

[9] = inhibitors of Chlamydomonas gravitaxis, primary screen, whole organism, Chlamydomonas reinhardtii, WT vs cilia-less mutant, absorbance, 96-well (AID 463189;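 active = inhibition at or above 50% relative to wild type and mutant plate controls; inactive = inhibition below 50%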;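 note: 0% = wild type cc124 cells in DMSO and 100% = ciliumless bld1 mutant cells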); settings: OD600 absorbance, 2 days, at 10 µM, stronger effect = higher value
[10] = measured here: cell density z-score
[11] = measured here: nuclear c-Myc green intensity z-score
[12] = measured here: nuclear pErk red intensity z-score, stronger effect = higher value

Voltage-gated potassium channel subunit beta-2 (Rattus norvegicus), sequence (P62483 whole entry, looked up): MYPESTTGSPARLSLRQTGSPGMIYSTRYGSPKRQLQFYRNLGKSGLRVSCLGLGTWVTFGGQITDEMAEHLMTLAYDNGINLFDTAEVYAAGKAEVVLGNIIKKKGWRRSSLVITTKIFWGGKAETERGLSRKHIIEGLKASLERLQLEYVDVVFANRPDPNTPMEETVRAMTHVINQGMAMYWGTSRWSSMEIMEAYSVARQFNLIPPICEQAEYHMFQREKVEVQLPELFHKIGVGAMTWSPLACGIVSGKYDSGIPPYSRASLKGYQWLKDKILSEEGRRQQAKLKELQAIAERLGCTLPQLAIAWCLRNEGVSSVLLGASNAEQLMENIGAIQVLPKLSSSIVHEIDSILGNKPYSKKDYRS
Muscarinic acetylcholine receptor M4 (Homo sapiens), sequence (P08173 whole entry, looked up): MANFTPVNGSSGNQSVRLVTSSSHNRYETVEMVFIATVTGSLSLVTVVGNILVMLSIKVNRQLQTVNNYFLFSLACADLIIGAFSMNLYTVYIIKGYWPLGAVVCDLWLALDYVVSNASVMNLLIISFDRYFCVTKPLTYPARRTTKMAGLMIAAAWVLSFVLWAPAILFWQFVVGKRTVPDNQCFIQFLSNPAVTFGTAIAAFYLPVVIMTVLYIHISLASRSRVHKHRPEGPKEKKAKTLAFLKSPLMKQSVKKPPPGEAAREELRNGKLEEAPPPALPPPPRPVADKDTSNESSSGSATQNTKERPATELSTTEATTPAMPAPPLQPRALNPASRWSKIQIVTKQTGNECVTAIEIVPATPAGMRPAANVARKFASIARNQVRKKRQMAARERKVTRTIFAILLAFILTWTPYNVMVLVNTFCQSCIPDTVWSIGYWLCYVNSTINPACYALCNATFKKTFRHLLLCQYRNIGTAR
Dual specificity protein phosphatase 6 (Homo sapiens), sequence (Q16828 whole entry, looked up): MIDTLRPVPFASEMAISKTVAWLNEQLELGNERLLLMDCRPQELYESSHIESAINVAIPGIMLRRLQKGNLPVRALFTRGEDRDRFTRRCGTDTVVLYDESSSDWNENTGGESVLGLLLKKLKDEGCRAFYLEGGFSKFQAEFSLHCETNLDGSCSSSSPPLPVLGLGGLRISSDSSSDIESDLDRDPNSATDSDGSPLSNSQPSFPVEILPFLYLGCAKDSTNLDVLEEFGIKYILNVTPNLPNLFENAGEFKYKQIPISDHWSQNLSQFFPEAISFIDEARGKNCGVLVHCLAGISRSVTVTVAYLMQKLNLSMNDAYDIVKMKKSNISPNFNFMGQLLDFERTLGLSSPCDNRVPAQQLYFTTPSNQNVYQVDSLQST

| Compound | cell count [1] | inhibition [1] | inhibition [2] | nuclei count [2] [%] | z-score [3, 10] | z-score [3, 11] | z-score [3, 12] | inhibition [4] | fluorescence slope [5] | NADPH fluorescence slope [6] | fluorescence slope [7] | outcome [8] | inhibition [9] |
| --- | --- | --- | --- | --- | --- | --- | --- | --- | --- | --- | --- | --- | --- |
| O=C1NC(=O)C(c2cn(-c3ccccc3)nc2-c2ccc(F)cc2)N1 (stereo unspecified) | 664 | 1.3% (inactive) | -12.6% (inactive) | 115 | 0.135 | -0.561 | -0.862 | 3.49% (inactive) | -0.46 (inactive) | -5.3e-05 (inactive) | 0.005 (inactive) | inactive | 2.79% (inactive) |
| CC(=O)N1CCN(C2c3cccc4cccc(c34)C2NS(=O)(=O)c2ccccc2)CC1 (stereo unspecified) | 507 | -0.3% (inactive) | -19.2% (inactive) | 101 | 1.9 | -1.56 | -0.633 | 33.3% (inactive) | -0.462 (inactive) | -4.4e-05 (inactive) | 0.00522 (inactive) | inactive | 30.1% (inactive) |
| Cn1c(N)c(C#N)c2c(c1=S)CSC(C)(C)C2 | 571 | -20% (inactive) | -64.2% (inactive) | 144 | 0.44 | -1.23 | -1.03 | 25.8% (inactive) | -0.446 (inactive) | -6.4e-06 (inactive) | 0.00454 (inactive) | inactive | 9.9% (inactive) |
| Cc1nc(NCCCO)c(C#N)c2c1COC(C)(C)C2 | 588 | -3.1% (inactive) | -70% (inactive) | 142 | -0.306 | -0.435 | -0.462 | 12.8% (inactive) | -0.432 (inactive) | -9.1e-05 (inactive) | 0.00443 (inactive) | inactive | 24% (inactive) |
| COC(=O)NCC12CC3CC(C1)CC(CNC(=O)OC)(C3)C2 | 541 | 2.3% (inactive) | -75% (inactive) | 122 | 0.785 | 1.4 | -1.34 | 5.42% (inactive) | -0.467 (inactive) | -0.0001 (inactive) | 0.00455 (inactive) | inactive | -5.97% (inactive) |
| C=CCNc1nc(C)nc(OC)n1 | 634 | -0.1% (inactive) | 69.9% (active) | 85.8 | -3.44 | 2.82 | 1.07 | 14.7% (inactive) | -0.481 (inactive) | -4.7e-05 (inactive) | 0.00536 (inactive) | inactive | -10.1% (inactive) |
| CCOC(=O)C1=C(C)OC(N)=C(C#N)C1c1cc2ccccc2nc1N1CCCCC1 (stereo unspecified) | 619 | -8.2% (inactive) | -33.5% (inactive) | 181 | -0.314 | 0.189 | 0.368 | -14.6% (inactive) | -0.315 (inactive) | -8.1e-06 (inactive) | 0.00507 (inactive) | inactive | 37.2% (inactive) |
| Cc1csc(SCCn2c(Br)nc3c2c(=O)[nH]c(=O)n3C)n1 | 541 | -22.3% (inactive) | -35.3% (inactive) | 180 | 0.452 | 0.745 | 0.738 | -12.6% (inactive) | -0.409 (inactive) | -4.5e-05 (inactive) | 0.00514 (inactive) | inactive | 31.8% (inactive) |
| COc1ccccc1NC(=O)c1c(C)cc(=O)oc1C | 601 | -14.3% (inactive) | 35.3% (inactive) | 145 | -0.227 | -0.0987 | -0.0601 | -4.59% (inactive) | -0.409 (inactive) | -3e-05 (inactive) | 0.00639 (inactive) | inactive | 17.9% (inactive) |
| CN1CC2(C)CN(C(c3ccccc3)c3ccccc3)CC(C)(C1)C2O (stereo unspecified) | 529 | -8.9% (inactive) | -136% (inactive) | 154 | 1.6 | -0.0767 | -1.37 | 3.42% (inactive) | -0.479 (inactive) | -8.8e-05 (inactive) | 0.00415 (inactive) | inactive | -0.999% (inactive) |
| Cc1ccc(NC(=O)CSc2nnc(-c3ccco3)c(-c3ccco3)n2)cc1 | 389 | -7.7% (inactive) | -155% (inactive) | 183 | -0.429 | -0.71 | 1.45 | -0.608% (inactive) | -0.453 (inactive) | -0.000112 (inactive) | 0.00329 (inactive) | inactive | 11.9% (inactive) |
| CC(C)c1nc(NCCN2CCOCC2)c(C#N)c2c1COC(C)(C)C2 | 401 | -10.6% (inactive) | -276% (inactive) | 186 | -0.66 | -0.209 | 1.4 | -0.584% (inactive) | -0.473 (inactive) | -0.000118 (inactive) | 0.00407 (inactive) | inactive | 71.3% (active) |
| Cc1cc2c(C)nc(Cc3ccccc3)nc2o1 | 561 | -5.5% (inactive) | -85.6% (inactive) | 149 | -0.156 | 0.673 | 0.277 | 11.9% (inactive) | -0.438 (inactive) | -7.2e-05 (inactive) | 0.00471 (inactive) | inactive | 16.9% (inactive) |
| COc1ccccc1C1/C(=C(\O)c2ccc3c(c2)OCCO3)C(=O)C(=O)N1CCCN(C)C (stereo unspecified) | 402 | 2.9% (inactive) | -18% (inactive) | 134 | 1.75 | -0.784 | 1.05 | -4.78% (inactive) | -0.456 (inactive) | -7.9e-05 (inactive) | 0.00501 (inactive) | inactive | 12.8% (inactive) |
| COCc1[nH]nc2c1C(c1sccc1C)C(C#N)=C(N)O2 (stereo unspecified) | 569 | -7.1% (inactive) | -22.2% (inactive) | 170 | 1.09 | -0.767 | 0.181 | 8.31% (inactive) | -0.488 (inactive) | -2.8e-05 (inactive) | 0.00573 (inactive) | inactive | 0.653% (inactive) |
| CC(=O)CCn1c(=O)n(CCC(C)=O)c(=O)n(CCC(C)=O)c1=O | 352 | -1.6% (inactive) | -7% (inactive) | 97.7 | -1.19 | 2.07 | -0.0971 | 5.42% (inactive) | -0.512 (inactive) | -4.3e-05 (inactive) | 0.00631 (inactive) | inactive | -14.3% (inactive) |
| Cn1cc(Cl)nc1C(O)c1ccccc1 (stereo unspecified) | 629 | -11% (inactive) | -61.5% (inactive) | 174 | 0.432 | -0.744 | -0.497 | -0.233% (inactive) | -0.481 (inactive) | -2.6e-05 (inactive) | 0.00721 (inactive) | inactive | 20.3% (inactive) |
| COc1ccc(/C(O)=C2/C(=O)C(=O)N(c3nc(C)c(C)s3)C2c2ccco2)cc1 (stereo unspecified) | 611 | -12.5% (inactive) | -52.8% (inactive) | 196 | 1.1 | -0.551 | 1.3 | 12.7% (inactive) | -0.446 (inactive) | -5.8e-05 (inactive) | 0.00557 (inactive) | inactive | 0.492% (inactive) |
| CC(=O)Nc1ccc(NCC(O)COc2ccccc2)cc1 (stereo unspecified) | 374 | 6.4% (inactive) | 6.8% (inactive) | 81.4 | -1.13 | -0.751 | 0.509 | -2.59% (inactive) | -0.495 (inactive) | -6.3e-05 (inactive) | 0.00402 (inactive) | inactive | 22.2% (inactive) |
| CC1(C)C2CCC1(C)C(OC(=O)CC(=O)O)C2 (stereo unspecified) | 566 | -2% (inactive) | -63.5% (inactive) | 143 | 0.899 | -0.605 | 0.67 | 1.98% (inactive) | -0.382 (inactive) | -4.1e-05 (inactive) | 0.00679 (inactive) | inactive | 5.19% (inactive) |
| CC1(C)CC(=O)C(C=NCCN2CCN(CCc3ccccc3)CC2)=C(O)C1 | 367 | -0.8% (inactive) | -22.3% (inactive) | 94.1 | -1.16 | 0.888 | -1.15 | -2.69% (inactive) | -0.506 (inactive) | 1.2e-05 (inactive) | 0.00481 (inactive) | inactive | -9.36% (inactive) |
| CSc1nc2sc3c(c2c2nncn12)CCC3 | 595 | -9.4% (inactive) | -93% (inactive) | 148 | -0.00236 | -1.35 | -0.539 | -13.3% (inactive) | -0.46 (inactive) | -9.7e-05 (inactive) | 0.00506 (inactive) | inactive | 46.8% (inactive) |
| C=CCOC(=O)C1=C(C)NC(SCC(=O)Nc2ccc(C)c(Cl)c2)=C(C#N)C1c1ccco1 (stereo unspecified) | 654 | -12.4% (inactive) | -141% (inactive) | 165 | 0.0936 | -0.359 | 0.4 | 10.1% (inactive) | -0.465 (inactive) | -2.6e-05 (inactive) | 0.00959 (inactive) | inactive | 6.54% (inactive) |
| Cc1nn(CCO)c2c1C(=O)CCC2 | 514 | -5.8% (inactive) | -16.6% (inactive) | 166 | 1.33 | -0.18 | -0.238 | 5.95% (inactive) | -0.382 (inactive) | -2.1e-05 (inactive) | 0.00488 (inactive) | inactive | -6.32% (inactive) |
| COc1ccc(/C(O)=C2/C(=O)C(=O)N(CCCN(C)C)C2c2ccccc2)cc1Cl (stereo unspecified) | 690 | -2% (inactive) | -71.3% (inactive) | 159 | 0.886 | -1.15 | 1.23 | 4.25% (inactive) | -0.452 (inactive) | -6.6e-05 (inactive) | 0.00499 (inactive) | inactive | 20.4% (inactive) |
| Cc1c(C)n(C(=O)CSc2nccn2C)c2ccccc12 | 625 | 8.3% (inactive) | -34.7% (inactive) | 106 | -0.766 | 1.61 | 0.593 | 1.63% (inactive) | -0.416 (inactive) | -3.5e-05 (inactive) | 0.00619 (inactive) | inactive | -7.86% (inactive) |
| CC(=O)C1=C(O)C(=O)N(c2ccc(Br)cn2)C1c1ccccc1F (stereo unspecified) | 545 | -2.5% (inactive) | -45.7% (inactive) | 131 | 1.35 | -1.7 | -1.31 | 3.97% (inactive) | -0.454 (inactive) | -3.5e-05 (inactive) | 0.00688 (inactive) | inactive | 1.29% (inactive) |
